Screening results as filed in PubChem.
MC4R antagonist – human MC4R antagonism in cAMP assay. P32245. MC4R-expressing cells, MTII-stimulated cAMP, LANCE TR-FRET. inhibition, % at 6.5 µM. 360,000 compounds, 0.48% hits;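 active = inhibition above its plate's cutoff, the mean of tested wells on that plate plus 3 SD, cut at about 29% in these data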;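 also: 0% = Melanotan II alone and 100% = Melanotan II plus saturating MCL0020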
Target sequence (P32245 whole entry, looked up): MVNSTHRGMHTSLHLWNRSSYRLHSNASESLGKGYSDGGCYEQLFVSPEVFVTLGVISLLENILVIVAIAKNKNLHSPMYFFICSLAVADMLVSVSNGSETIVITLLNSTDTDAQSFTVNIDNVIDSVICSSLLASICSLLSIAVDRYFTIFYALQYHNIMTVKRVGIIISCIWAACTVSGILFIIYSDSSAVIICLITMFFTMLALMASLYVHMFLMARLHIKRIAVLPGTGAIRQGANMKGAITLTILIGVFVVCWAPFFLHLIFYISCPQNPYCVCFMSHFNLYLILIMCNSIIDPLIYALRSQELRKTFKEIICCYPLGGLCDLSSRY
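Assay system: human MC4R-expressing U2OS cells; reagent: Melanotan II stimulation of cells; dosing: 6.5 µM single dose; timing: compound 30 min, challenge 1 h, detection 1 h; signal: TR-FRET cAMP assay; replicates: one well per compound, no replicates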
A1 inh – inhibitors of the anti-apoptotic protein A1, read as caspase activation; MEF A1-2A-BIM cells, Caspase-Glo 3/7 luminescence, 3 h; percent of clofoctol response, vehicle zero; caspase activation, % (no concentration beside the values); 330,000 compounds, 0.066% hits; AID 2462;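 active = over half of replicate activation scores above 10%, or exactly half above 10 with the replicate mean above 10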
CHOP UPR activ – apoptotic UPR (CHOP) activation; CHO-CHOP luciferase reporter, luminescence; percent of tunicamycin response over DMSO baseline; activation, % at 10 µM; 330,000 compounds, 0.34% hits;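 active = at 10 µM dose, activation of 40% or more, normalized to positive control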;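 also: 100% = tunicamycin at 10 µg/mL and 0% = DMSO alone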
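Test system: CHO CHOP reporter cells. Input: 500 CHO-CHOP cells per well. Medium: F12 with 10% FBS. Technique: luciferase luminescence. Measure: percent activation relative to tunicamycin control. Dosing: 10 µM compound, 0.5% DMSO. Timing: 16-18 h cell attachment, then 6 h compound exposure, 37 °C.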
UPR XBP1 act – activators of adaptive arm of unfolded protein response (XBP1) | CHO-XBP1 luciferase reporter, IRE1-XBP1 UPR activation, luminescence; percent of tunicamycin response, DMSO as zero | activation, % at 20 µM | 330,000 compounds, 0.33% hits | AID 463104;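 active = versus positive control, 20 µM dose yields 30% or more activation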;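 also: 100% = tunicamycin at 10 µg/mL and 0% = DMSO only wells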
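Test system: CHO-XBP1 luciferase reporter cells | Buffer or medium: Serum-containing F12 medium, 10% FBS | Schedule: 6 h compound exposure at 37 °C, 5% CO2 | Detection: Steady-Glo luciferase glow luminescence, 10 min after reagent addition | Read-out basis: Activation, % of tunicamycin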
MC4R barr agon – agonists of human melanocortin 4 receptor (MC4R) beta-arrestin | U2OS MC4R beta-arrestin complementation, luminescence; percent of melanotan II response, DMSO zero | 360,000 compounds, 0.98% hits | activation, % at 8.9 µM;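 active = activation above a per-plate cutoff, the mean activation of sample wells on that plate plus 3 SD, cut at about 8% in these data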
CHOP UPR conf – apoptotic UPR (CHOP) activation, confirmed. 1,000 compounds, 64% hits. CHO-CHOP cells, CHOP-luciferase reporter luminescence; percent of tunicamycin response, DMSO as zero. shares compounds with CHOP UPR activ. activation, % at 10 µM. AID 463112; in the data active = activation above about 33%;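 also: 0% = DMSO wells and 100% = tunicamycin 10 µg/mL wells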
* hit, by the source's call; · = not tested or not shown. This is a sample that favours compounds with a hit; in the whole collection about 2% have one here.

SMILES	MC4R antagonist	A1 inh	CHOP UPR activ	UPR XBP1 act	MC4R barr agon	CHOP UPR conf
NC(Cc1ccc(C(F)(F)F)cc1)c1csc(Nc2ccc(C(=O)NCCCO)cn2)n1 (centres undefined)	8.5	·	·	·	3.5	·
C=CCSC(=C(C#N)C#N)c1cc2c([nH]1)CCCC2	6.7	-0.2	43.5*	-4.8	3.2	54.8*
c1ccc(Oc2nc(-c3ccccn3)nc3ccccc23)cc1	3.6	-5.0	41.5*	14.8	-0.3	9.3
Cc1ccc(CN2CCN(/N=C/c3ccc(O)c(O)c3)CC2)cc1	5.4	-0.3	147.5*	19.2	-1.3	105.5*
CC(C)CNC(=O)C1(C)CCCCCN1Cc1ccccc1-c1ccccc1 (centres undefined)	20.4	·	·	·	-2.1	·
CCN(CC)S(=O)(=O)c1ccc(NC(=O)CSc2nnc(-c3ccc(F)cc3)o2)cc1	13.3	-0.8	-0.5	-0.5	6.5	·
CCCNC(=O)C1(C)CCCN(Cc2ccc(C)cc2)C1 (centres undefined)	13.1	·	·	·	-2.3	·
COc1ccc2nc(C)cc(SCC(=O)N/N=C/c3ccc(O)c(O)c3)c2c1	-8.1	2.1	0.4	6.3	-1.9	·
Cc1c(/C=N/Nc2nc3ccccc3[nH]2)c2ccccc2n1C	2.2	-0.6	320.0*	2.1	0.9	-0.9
Cc1ccc(-c2nc(NC(=O)c3nn(C)cc3[N+](=O)[O-])sc2C)cc1	-27.8	11.4*	99.6*	7.6	-1.3	59.0*
O=C(CCl)N1N=C(c2cccs2)CC1c1ccco1 (centres undefined)	-3.3	1.7	59.1*	-7.8	8.0	34.5*
COc1cc(NC(C)=O)ccc1-c1cc2ccccc2oc1=O	13.8	0.3	2.3	0.5	-0.7	·
OC(Cc1cccc(Br)c1)c1ncc(-c2cccc(C(F)(F)F)c2)[nH]1 (centres undefined)	-5.9	·	·	·	6.2	·
COc1ccc(Cl)cc1Cn1c(C)c(C(=O)NCc2ccc(F)cc2)sc1=O	9.2	·	·	·	0.7	·
Cc1cc(C)c(OCC(=O)OCC(=O)NCc2ccco2)c(C)c1	7.6	·	·	·	-1.9	·
Cc1nnc(NC(=O)c2nc(S(=O)(=O)Cc3ccccc3)ncc2Cl)s1	12.8	·	40.7*	-11.5	1.5	11.4
CCOC(=O)c1c(C)oc2c1c(C(c1cccnc1)N1CCOCC1)c(O)c1ccccc12 (centres undefined)	5.7	-0.3	70.5*	4.4	-3.7	134.3*
Nc1cccnc1Oc1ccc(F)cc1	5.5	-0.4	0.2	-1.7	-0.8	·
OCc1cn(-c2ccccc2)nc1-c1ccc(-c2nn(-c3ccccc3)cc2CO)cc1	1.9	0.6	14.6	7.9	7.5	·
Clc1ccc(-c2nnc(CSc3nnc(-c4cccs4)n3Cc3ccccc3)o2)cc1	14.8	0.6	46.9*	-0.2	1.4	-2.6
CS(=O)(=O)/C(C#N)=C/c1cccn1S(=O)(=O)c1cccc2ccccc12	15.5	·	·	·	2.5	·
COc1ccc(NC(=O)c2nc(S(=O)(=O)Cc3cccc(C)c3)ncc2Cl)c(OC)c1	-1.3	-1.1	61.4*	-5.5	-2.8	295.9*
Cc1coc2c1C(=O)C(=O)c1c-2ccc2c(C)cccc12	7.2	0.0	61.9*	12.6	-0.7	37.4*
C/C(=N\NC(=O)c1cccc2ccccc12)c1cccs1	-6.2	0.4	2.0	4.4	-2.5	·
CCc1cccc2sc(N3CCN(C(=O)c4ccc([N+](=O)[O-])o4)CC3)nc12	8.6	0.2	157.4*	-2.7	-2.9	140.9*
SMILES	MC4R antagonist	A1 inh	CHOP UPR activ	UPR XBP1 act	MC4R barr agon	CHOP UPR conf
Cc1ncc([N+](=O)[O-])n1CC(=O)Nc1ccccc1Cl	9.2	·	·	·	0.2	·
CC(C)CNC(=O)c1coc(=O)c(Br)c1	7.5	-0.1	175.4*	-5.8	-0.8	70.0*
CCOC(=O)C1CCCN(C(=O)c2cncc(Br)c2)CC1 (centres undefined)	6.8	·	·	·	-1.5	·
O=C(/C=C/c1ccc(O)c(O)c1)c1ccc(S(=O)(=O)N2CCCCCC2)cc1	4.1	0.8	90.2*	23.8	-3.5	23.3
O=C(COC(=O)c1ccccc1O)Nc1cccnc1Cl	-2.5	-0.4	1.6	-2.4	-0.7	·
Oc1ccc(-c2cn3c(n2)SCC3)cc1O	-2.1	-0.4	51.6*	0.0	-0.9	2.4
